Measured values from ChEMBL document CHEMBL1138498 (J Med Chem, 2009).
Blank lines part the entries; values can stand above or below the compound they belong to.

Experiments:
[1] = test system: Meriones unguiculatus; assay: Inhibition of GR-73632-induced foot tapping in po dosed Mongolian gerbil assessed as duration of repetitive hind foot tapping administered 1 hr before GR-73632 challenge; assay type: functional; details: read-out: ID50 (the source's name)
How it was run: (§1)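 Male Mongolian gerbils (45-70 g), at least seven per group, received vehicle or compound orally (10 mL/kg) at 1, 2, 4 or 8 h before icv GR73632 (3 pmol/5 µL). Foot tapping was then scored. Doses were compared by ANOVA with Dunnett's test.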

[2] = test system: Meriones unguiculatus; assay: Inhibition of GR-73632-induced foot tapping in po dosed Mongolian gerbil assessed as duration of repetitive hind foot tapping administered 1 hr before GR-73632 challenge measured after 8 hrs; assay type: functional; details: read-out: ID50 (the source's name); how it was run: as §1
[3] = target: T1, Substance-P receptor (Homo sapiens, UniProt P25103); assay: Displacement of [3H]substance P from human recombinant NK1 receptor expressed in CHO cells; assay type: cell-based
[4] = target: T1, Substance-P receptor; details: CHO
[5] = test system: Meriones unguiculatus; assay: Inhibition of GR-73632-induced foot tapping in po dosed Mongolian gerbil assessed as duration of repetitive hind foot tapping administered 1 hr before GR-73632 challenge measured after 1 hr; assay type: functional; details: read-out: ID50 (the source's name); how it was run: as §1
[6] = test system: Meriones unguiculatus; assay: Inhibition of GR-73632-induced foot tapping in po dosed Mongolian gerbil assessed as duration of repetitive hind foot tapping administered 1 hr before GR-73632 challenge measured after 2 hrs; assay type: functional; details: read-out: ID50 (the source's name); how it was run: as §1
[7] = test system: Meriones unguiculatus; assay: Inhibition of GR-73632-induced foot tapping in po dosed Mongolian gerbil assessed as duration of repetitive hind foot tapping administered 1 hr before GR-73632 challenge measured after 4 hrs; assay type: functional; details: read-out: ID50 (the source's name); how it was run: as §1
[8] = Bioavailability in rat; assay type: ADME, organism-based; details: in vivo
[9] = Bioavailability in dog; assay type: ADME, organism-based, Canis lupus familiaris; details: in vivo
[10] = Plasma clearance in rat; assay type: ADME, organism-based
[11] = Plasma clearance in dog; assay type: ADME, organism-based, Canis lupus familiaris
[12] = Half life in rat; assay type: ADME, organism-based; details: in vivo
[13] = Half life in dog; assay type: ADME, organism-based, Canis lupus familiaris; details: in vivo
[14] = Ratio of drug level in brain to plasma in rat at 1 mg/kg, iv after 5 mins
[15] = target: T1, Substance-P receptor; details: CHO; remark: listed apart in the source

T1 sequence (P25103 whole entry): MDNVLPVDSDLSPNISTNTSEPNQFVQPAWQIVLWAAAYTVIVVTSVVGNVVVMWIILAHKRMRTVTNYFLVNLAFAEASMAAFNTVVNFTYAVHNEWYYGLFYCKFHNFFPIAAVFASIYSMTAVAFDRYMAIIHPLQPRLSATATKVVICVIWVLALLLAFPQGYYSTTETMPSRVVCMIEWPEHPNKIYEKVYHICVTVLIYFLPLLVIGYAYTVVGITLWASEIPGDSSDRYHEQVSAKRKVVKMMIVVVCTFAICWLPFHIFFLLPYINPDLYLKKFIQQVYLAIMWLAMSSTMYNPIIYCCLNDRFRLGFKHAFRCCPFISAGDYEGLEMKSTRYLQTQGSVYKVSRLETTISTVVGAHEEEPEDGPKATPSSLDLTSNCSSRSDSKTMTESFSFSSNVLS

SMILES: Cc1cc(F)ccc1[C@H]1CNCCN1C(=O)N(C)Cc1cc(C(F)(F)F)cc(C(F)(F)F)c1
ED50 [1]: 0.2 mg/kg
ED50 [2]: 0.3 mg/kg

SMILES: CC(=O)O.Cc1cc(F)ccc1[C@H]1CNCCN1C(=O)N(C)[C@@H](C)c1cc(C(F)(F)F)cc(C(F)(F)F)c1
ED50 [1]: 0.036 mg/kg

SMILES: Cc1cc(F)ccc1[C@H]1CNCCN1C(=O)N(C)[C@H](C)c1cc(C(F)(F)F)cc(C(F)(F)F)c1 [VESTIPITANT]
ED50 [1]: 0.014 mg/kg
ED50 [2]: 0.027 mg/kg
ED50 [5]: 0.014 mg/kg
ED50 [6]: 7 µg/kg
ED50 [7]: 2 µg/kg
bioavailability [8]: 44%
bioavailability [9]: 71%
clearance [10]: 19 mL/min/kg
clearance [11]: 15 mL/min/kg
half-life [12]: 300 min
half-life [13]: 660 min
Kp at 5 min [14]: 1.3
pKb [4]: 9.87
T1/2 [15]: 59.7 min

Second part, led by results:

Ki [3]: 8.71 nM
pKb [4]: 8.56
SMILES: Cc1cc(F)ccc1N1CCNCC1C(=O)N(C)Cc1cc(C(F)(F)F)cc(C(F)(F)F)c1 (centres undefined)

Ki [3]: 18.2 nM
SMILES: Cc1cc(F)ccc1[C@@H]1CNCCN1C(=O)N(C)Cc1cc(C(F)(F)F)cc(C(F)(F)F)c1
ED50 [1]: 5.6 mg/kg

Ki [3]: 1.29 nM
SMILES: Cc1cc(F)ccc1C1CNCCN1C(=O)N(C)Cc1cc(C(F)(F)F)cc(C(F)(F)F)c1 (racemic)

Ki [3]: 0.0501 nM
SMILES: COc1ccc(-n2nnnc2C(F)(F)F)cc1CN[C@H]1CCCN[C@H]1c1ccccc1 [VOFOPITANT]
ED50 [1]: 0.6 mg/kg
